Data set [1] in a line: Nitric oxide release in PBS in presence of 5 mM L-cysteine at pH 7.4 in 37 degC after 1.5 hrs. Type of data set: functional. Summed up: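 Phosphate buffer pH 7.4 containing 5.0 mM L-cysteine, with test compound at 1.0 · 10^-2 mM, kept at 37 °C for 1.5 h. Nitrite was determined by Griess reaction. % NO released is relative to a theoretical maximum of 1 mol NO/mol for nitrooxyethyl esters. Mean of 3 measurements.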

Data set [2] is described as follows: Nitric oxide release in PBS at pH 7.4 in 37 degC after 1.5 hrs. Type of data set: functional. Set-up: concentration or dose not given beside the values. Summed up: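 Test compound at 1.0 · 10^-2 mM in phosphate buffer pH 7.4, incubated 37 °C for 1.5 h. Nitrite was quantified by Griess reaction. % NO released is relative to a theoretical maximum of 2 mol NO/mol for diazeniumdiolates, 1 mol/mol for nitrooxyethyl esters and 3 mol/mol for glycerol trinitrate. Mean of 3 measurements.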

In data set [3] the target is T1, Prostaglandin G/H synthase 1 (Ovis aries, UniProt P05979).
T1 sequence (P05979 whole entry): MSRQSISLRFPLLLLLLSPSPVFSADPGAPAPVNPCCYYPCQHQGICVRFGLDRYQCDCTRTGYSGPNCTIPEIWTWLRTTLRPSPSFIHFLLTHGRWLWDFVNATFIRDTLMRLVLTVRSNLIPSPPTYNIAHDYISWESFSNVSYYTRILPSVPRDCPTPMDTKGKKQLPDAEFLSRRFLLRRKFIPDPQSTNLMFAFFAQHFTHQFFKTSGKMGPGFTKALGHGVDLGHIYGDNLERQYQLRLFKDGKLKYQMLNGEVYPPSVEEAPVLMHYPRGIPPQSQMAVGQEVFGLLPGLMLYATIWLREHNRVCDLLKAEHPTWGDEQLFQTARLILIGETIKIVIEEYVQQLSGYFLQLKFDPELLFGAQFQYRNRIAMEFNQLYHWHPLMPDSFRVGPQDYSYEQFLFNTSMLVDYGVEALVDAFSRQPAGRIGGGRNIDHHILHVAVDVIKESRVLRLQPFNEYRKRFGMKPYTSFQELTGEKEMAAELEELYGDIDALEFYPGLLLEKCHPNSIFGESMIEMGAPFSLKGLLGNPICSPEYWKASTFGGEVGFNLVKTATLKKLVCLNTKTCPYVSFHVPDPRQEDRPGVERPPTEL
Kind of data set: Inhibition of ovine COX1 by enzyme immunoassay.

The subject of the next data set is Serum. Kind of data set: Nitric oxide in rat serum at pH 7.4 in 37 degC after 1.5 hrs. Type of data set: ADME, cell-free. Further details: concentration or dose not given beside the values. Particulars: pH 7.4, 1.5 h. In a few lines:
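Test compound at 1.0 · 10^-2 mM in phosphate buffer pH 7.4 with 90 µL rat serum added, incubated 37 °C for 1.5 h. Nitrite measured by Griess reaction. % NO released is relative to a theoretical maximum of 2 mol NO/mol for diazeniumdiolates and 1 mol/mol for nitrooxyethyl esters. Mean of 3 measurements.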

The species entered for the next data set is Ovis aries. Nature of the data set: Selectivity index, ratio of IC50 for ovine COX1 to IC50 for ovine COX2. Summed up:
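Ovine COX-1 and COX-2 IC50s were measured by enzyme immunoassay kit. Deviation from the mean was <10%. The index is COX-1 IC50/COX-2 IC50.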

By IC50 is commonly meant the midpoint of a concentration-inhibition curve. For `CS(=O)(=O)c1ccc(/C=C(/C(=O)OCCO[N+](=O)[O-])c2ccccc2)cc1`, the Activity in data set [1] was found to be 8.5%; in data set [2], 3%. In data set [3], this compound registered an IC50 of 6200 nM.
As for `COc1ccc(/C(=C\c2ccc(S(C)(=O)=O)cc2)C(=O)OCCO[N+](=O)[O-])cc1`, the Activity in data set [1] was 9.2%; in data set [2], 1.4%. In data set [3], it took 1100 nM to reach half-maximal inhibition (IC50).
In the case of `CC(=O)OCO/N=[N+](\[O-])N(C)CCOC(=O)/C(=C/c1ccc(S(C)(=O)=O)cc1)c1ccccc1`, the results for the Activity (with Serum; in data set [2]) were 83% and 4.8%, respectively.
Taken in the same sequence, the figures for `CC(=O)OCO/N=[N+](\[O-])N(C)CCOC(=O)/C(=C/c1ccc(S(C)(=O)=O)cc1)c1ccc(F)cc1` were 82.1% and 3.6%.
Taken in the same sequence, the figures for `CN(CCO)/[N+]([O-])=N/[O-].[Na+]` were 85% and 84.9%.
Taken in the same sequence, the figures for `CC(=O)OCO/N=[N+](\[O-])N(C)CCOC(=O)/C(=C/c1ccc(S(C)(=O)=O)cc1)c1ccc(Br)cc1` were 76.2% and 3.5%.
The compound `COc1ccc(/C(=C\c2ccc(S(C)(=O)=O)cc2)C(=O)O)cc1` showed an IC50 in data set [3] of 31600 nM.
`O=[N+]([O-])OCC(CO[N+](=O)[O-])O[N+](=O)[O-]`: the values for the Activity in data set [1] and in data set [2] were 10.1% and 2.8%, respectively.
Compound `CS(=O)(=O)c1ccc(/C=C(/C(=O)O)c2ccc(F)cc2)cc1` gave an IC50 in data set [3] of 400 nM.
Turning to `CS(=O)(=O)c1ccc(/C=C(/C(=O)OCCO[N+](=O)[O-])c2ccc(Br)cc2)cc1`, the figures for the Activity in data set [1] and in data set [2] were 10.1% and 1%, respectively. This compound came in with an IC50 in data set [3] of 370 nM.
Regarding `COc1ccc(/C(=C\c2ccc(S(C)(=O)=O)cc2)C(=O)OCCN(C)/[N+]([O-])=N/OCOC(C)=O)cc1`, the figures for the Activity (in the data set on Serum; in data set [2]) were 77.6% and 3.9%, respectively.
Regarding `CS(=O)(=O)c1ccc(/C=C(/C(=O)OCCO[N+](=O)[O-])c2ccc(F)cc2)cc1`, the Activity in data set [1] was determined as 7.6%; in data set [2], 3.3%. Moreover, in data set [3], the 50% inhibitory concentration (IC50) is 1600 nM.
For the compound `CS(=O)(=O)c1ccc(/C=C(/C(=O)O)c2ccccc2)cc1`, the Ratio IC50 in the data set listed under Ovis aries is 0.5. In data set [3], this compound registered a concentration for half-maximal inhibition (IC50) of 1500 nM.
On to `CS(=O)(=O)c1ccc(/C=C(/C(=O)O)c2ccc(Br)cc2)cc1`, for which half-maximal inhibition in data set [3] (IC50) required 880 nM.

Source of the values: ChEMBL document CHEMBL1143874, “Diazen-1-ium-1,2-diolated and nitrooxyethyl nitric oxide donor ester prodrugs of anti-inflammatory (E)-2-(aryl)-3-(4-methanesulfonylphenyl)acrylic acids: synthesis, cyclooxygenase inhibition, and nitric oxide release studies” (Bioorg Med Chem, 2008).
